Data taken from PubChem BioAssay AID573 (SRMLSC, 2007).
The campaign covered roughly 65,000 compounds. About 1,400 (2.2%) were called active. This is one part of a sample in which actives are shown more often than they occur.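 The calls were made as follows: active = growth inhibition at or above a cutoff equal to the mean over every tested compound plus 3 SD (cut at about 60% in these data); inactive = the rest.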

Assay: growth inhibitors of E. coli tolC mutant, primary screen, strain BW25113 ΔtolC::kan, 384-well (AID 573);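 also: growth measured after 20 h incubation at 37 °C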
Details: OD615, stronger effect = higher value, screened at 10 µM (by protocol)
Summary of the method: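 Material: E. coli BW25113 ΔtolC::kan, tolC deletion mutant strain. Measure: percent growth inhibition. Schedule: 37 °C, 20 h exposure. Doses: single-point testing at 10 µM. Signal: A615 absorbance measurement. Buffer or medium: kanamycin-containing LB broth (50 µg/mL).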

Row | Compound | growth inhibition
1 | O=C(CSc1nc2ccccc2o1)N1CCN(c2ccccc2)CC1 | 5.08% (inactive)
2 | CCOC(=O)Cn1c(CN(Cc2ccccc2)Cc2ccccc2)nc2c1c(=O)[nH]c(=O)n2C | 13% (inactive)
3 | CC1(c2ccccc2Cl)NC(=O)N(CC(=O)NC(=O)NCc2ccco2)C1=O (configuration not stated) | -3.76% (inactive)
4 | Cc1c(C(=O)N2CCOCC2)[nH]c2ccc(OCc3ccccc3)cc12 | 1.84% (inactive)
5 | O=C(O)c1ccc(NS(=O)(=O)c2cccc3nsnc23)cc1 | -25% (inactive)
6 | COc1ccc2c(c1)OC(O)(C(F)(F)C(F)F)CC2=O (configuration not stated) | 100% (active)
7 | Fc1ccc(Cn2nnnc2C(c2cccs2)N2CCCCCC2)cc1 (configuration not stated) | 85.7% (active)
8 | CCOC(=O)c1cc2sccc2n1Cc1ccc(C#N)cc1 | 62.5% (active)
9 | COc1ccc(CCNS(=O)(=O)c2ccc(F)cc2)cc1OC | -5.35% (inactive)
10 | CCOC(=O)N1CCN(S(=O)(=O)c2ccc(C(=O)Nc3ccc(F)cc3F)cc2)CC1 | -4.51% (inactive)
11 | NC(=O)C1CC=CCC1C(=O)OCC(Cl)=C(Cl)Cl (configuration not stated) | 3.92% (inactive)
12 | CCOC(=O)c1c(NC(=O)CSc2nnc(CN3CCOCC3)n2C)sc2c1CCCC2 | 5.6% (inactive)
13 | N#Cc1nc(Cc2ccccc2)oc1NCCc1ccccc1 | 74.2% (active)
14 | COc1cccc(NC(=O)Nc2nnc(N3CCCCC3C)s2)c1 (configuration not stated) | 61.5% (active)
15 | N#Cc1nc(-c2ccc(OCc3ccccc3)cc2)oc1NCCCN1CCOCC1 | 96.3% (active)
16 | O=C(Nc1ccc(Cl)cn1)Nc1cccs1 | 6.13% (inactive)
17 | CC(C)c1ccc(N2CC(C(=O)Nc3nccs3)CC2=O)cc1 (configuration not stated) | 9.63% (inactive)
18 | FC(F)(F)COc1nc(N2CCCCC2)nc(N2CCNCC2)n1 | 10.5% (inactive)
19 | COc1ccc(-c2nnc(SC(=O)N3c4ccccc4Sc4ccccc43)o2)cc1 | 0.32% (inactive)
20 | CCOC(=O)CSc1nnc(-c2cccc(Br)c2)o1 | -4.64% (inactive)
21 | Cc1noc(C)c1S(=O)(=O)N(CC(=O)NCc1ccc(Cl)cc1)c1ccc2c(c1)OCO2 | -5.56% (inactive)
22 | O=C(CSc1nnc(-c2ccccc2)o1)N1CCOCC1 | -8.06% (inactive)
23 | O=C(Nc1ccc2c(c1)OCO2)C1CC(c2c(F)cccc2Cl)=NO1 (configuration not stated) | 18% (inactive)
24 | C=C(C)COc1ccc(-c2n[nH]c(C)c2-c2ccccc2OC)c(O)c1 | 88.4% (active)
25 | COc1ccc(OC)c(CNC(=O)C2CCCN(c3nc4ccccc4o3)C2)c1 (configuration not stated) | 1.68% (inactive)

Row | Compound | growth inhibition
26 | Cc1cc(C)nc(N2CCN(c3ncnc4c3oc3ccccc34)CC2)n1 | -15.7% (inactive)
27 | CCOCC(=O)Nc1sc2c(c1C(=O)OCC)CCCC2 | 42.8% (inactive)
28 | Cc1cc(C)c(C#N)c(SCS(=O)c2ccc(C(C)(C)C)cc2)n1 (configuration not stated) | 70.6% (active)
29 | COc1ccc(CCN2C(=O)c3[nH]nc(-c4ccccc4O)c3C2c2ccc(C)cc2)cc1OC (configuration not stated) | 64.4% (active)
30 | COc1ccc(CC(=O)Nc2ccc(-c3nnc(-c4ccccc4)o3)cc2)cc1 | -6.58% (inactive)
31 | CCS(=O)(=O)n1nc(-c2ccccc2)nc1SCc1ccccc1 | 62.5% (active)
32 | O=c1c(-c2ccccc2)coc2c(CN3CCOCC3)c(O)ccc12 | -9.34% (inactive)
33 | O=C(NCc1ccco1)c1sc2cccc(F)c2c1Cl | -1.49% (inactive)
34 | CCOC(=O)c1ccc(NC(=O)CS(=O)(=O)c2cn(CC)c3ccccc23)cc1 | 12.6% (inactive)
35 | COc1cccc(NC(=O)CN(C)S(=O)(=O)c2ccc(C)cc2)c1 | 13.3% (inactive)
36 | Cc1ccc(F)cc1NC(=O)c1cccc(N(C)C)c1 | -26.6% (inactive)
37 | O=C(CC1Oc2ccccc2NC1=O)NCCCN1CCN(Cc2ccccc2)CC1 (configuration not stated) | -13.8% (inactive)
38 | COc1ccc(N2CCN(Cc3cc(=O)oc4ccc5ccccc5c34)CC2)cc1 | 11.6% (inactive)
39 | CCCc1cc(=O)[nH]c(SCc2ccc(C#N)cc2)n1 | 14.9% (inactive)
40 | COC(=O)c1ccc(NC(=O)CSc2nnc(CNc3ccc(OC)cc3)n2C)cc1 | 3.76% (inactive)
41 | CCN=C1SC(CC(=O)Nc2ccc(C)cc2)C(=O)N1CC (configuration not stated) | -9.63% (inactive)
42 | COc1ccc(-n2c(SCC(=O)OC(C)C)nnc2-c2ccccn2)cc1 | 4.58% (inactive)
43 | CCCn1c(=O)c2[nH]c(C3CCCC3)nc2n(CCC)c1=O | 5.97% (inactive)
44 | COc1ccccc1-c1cc(C(=O)N2CCCCC2)no1 | 7.63% (inactive)
45 | Cc1cc(C)c(C#N)c(SCc2ccccc2C(=O)O)n1 | 8.75% (inactive)
46 | CC(C)CNC(=O)c1cc(-c2ccc(Br)cc2)on1 | 1.43% (inactive)
47 | COc1ccc(C(C(O)C(=O)c2c[nH]c3ccccc23)N2CCN(c3ccccc3)CC2)cc1 (configuration not stated) | 72.1% (active)
48 | O=C1NC(Nc2nc3ccccc3s2)(C(F)(F)F)C(=O)N1C1CCCCC1 (configuration not stated) | 100% (active)
49 | CCOC(=O)c1[nH]c2ccc(OC)cc2c1NC(=O)N1CCOCC1 | -1.42% (inactive)
50 | Cn1c(=O)[nH]c(=O)c2c1nc(N(CCO)Cc1ccccc1)n2Cc1ccccc1Cl | 0.78% (inactive)

Row | Compound | growth inhibition
51 | Cc1cc(C)n(-c2nc(SCC(=O)N3CCCC3)c3c4c(sc3n2)CCCC4)n1 | 85.9% (active)
52 | Fc1ccccc1C(c1nnnn1Cc1ccc2c(c1)OCO2)N1CCN(Cc2ccccc2)CC1 (configuration not stated) | 20.4% (inactive)
53 | CCOc1ccccc1NC(=O)C1CCN(S(=O)(=O)c2c(C)nn(C)c2C)CC1 | -6.48% (inactive)
54 | COc1ccc(-c2nc(CS(=O)CC(=O)N3CCc4ccccc4C3)c(C)o2)cc1 (configuration not stated) | 3.93% (inactive)
55 | O.O.O.O=S(=O)([O-])OC[C@H]1O[C@@H](O[C@]2(COS(=O)(=O)[O-])O[C@H](OS(=O)(=O)[O-])[C@@H](OS(=O)(=O)[O-])[C@@H]2OS(=O)(=O)[O-])[C@H](OS(=O)(=O)[O-])[C@@H](OS(=O)(=O)[O-])[C@@H]1OS(=O)(=O)[O-].[Al] | -6.62% (inactive)
56 | CC1CCCC(C)N1C(=O)CN1CCN(c2nc(-c3ccc(F)cc3)cs2)CC1 (configuration not stated) | 100% (active)
57 | CCOC(=O)N1CCC(NC(=O)Cn2cc3c(n2)CCCCC3)CC1 | -12.2% (inactive)
58 | CCOC(=O)C1Cn2c(nc3c(c2=O)C(C)(CC)Cc2ccccc2-3)S1 (configuration not stated) | 67.9% (active)
59 | Cc1cc(C)c(C#N)c(SCc2[nH]nc3c2C(c2ccccc2)C(C#N)=C(N)O3)n1 (configuration not stated) | 18.3% (inactive)
60 | O=C(Nc1cccc(F)c1)c1ccc(S(=O)(=O)N2CCCC2)cc1 | 8.01% (inactive)
61 | CC1(C)CC(=O)c2cc(OCC(=O)NCC3CCCO3)ccc2O1 (configuration not stated) | -5% (inactive)
62 | COc1cccc(N(C(=O)c2ccn[nH]2)C2(C(=O)Nc3c(C)cccc3C)CCCCC2)c1 | 30.5% (inactive)
63 | CCOC(=O)N1CCN(C(=O)C2CCN(c3ncnc4c3sc3cccc(F)c34)CC2)CC1 | 32.2% (inactive)
64 | CCc1nnc(NC(=O)C2CCCN2S(=O)(=O)c2ccccc2)s1 (configuration not stated) | 3.73% (inactive)
65 | COc1cccc(Nc2nnc(SCC(=O)N3CC(C)OC(C)C3)s2)c1 (configuration not stated) | 8.6% (inactive)
66 | COc1ccccc1N1CCN(C(=O)CN(Cc2ccc(Cl)cc2)S(C)(=O)=O)CC1 | 25.9% (inactive)
67 | CCCC(=O)NC(C)C(c1cccs1)N1CCN(c2ccccc2)CC1 (configuration not stated) | 1.14% (inactive)
68 | Clc1ccc(Nc2nc(-c3cccs3)cs2)nc1 | 81.1% (active)
69 | CC(C)Cc1cc(C(=O)Nc2cc(Br)ccc2O)no1 | 80.4% (active)
70 | COc1ccccc1N1CCN(C(=O)c2cc(-c3ccc(Br)cc3)on2)CC1 | 63.8% (active)
71 | O=C(Cn1nnc(-c2ccc3c(c2)OCO3)n1)NCc1ccco1 | 7.12% (inactive)
72 | N#Cc1nc(Cc2cccc3ccccc23)oc1NCc1ccc2c(c1)OCO2 | 57.4% (inactive)
73 | COC(=O)c1sc(=S)n(-c2ccccc2)c1N | -12.6% (inactive)
74 | COc1ccc(S(=O)(=O)N2CCOCC2)cc1C(=O)Nc1nc2ccccc2s1 | -15.6% (inactive)
75 | CCOc1ccc(S(=O)(=O)n2ccnc2)c2ccccc12 | 3.73% (inactive)

Row | Compound | growth inhibition
76 | COCCn1c(C)cc(C(=O)CSc2ncnc3sc4c(c23)CCC4)c1C | 0.17% (inactive)
77 | O=C(CCCCn1c(=O)[nH]c2ccccc2c1=O)NCc1ccc2c(c1)OCO2 | 1.02% (inactive)
78 | COc1ccc(OC)c2sc(NC(=O)C3COc4ccccc4O3)nc12 (configuration not stated) | 70.5% (active)
79 | COc1cc(-c2noc(C3CCCN(S(=O)(=O)c4cccc(Cl)c4)C3)n2)cc(OC)c1OC (configuration not stated) | 35.2% (inactive)
80 | C=CCn1c(N)c(S(=O)(=O)c2cccs2)c2nc3ccccc3nc21 | 26.6% (inactive)
81 | C=CCn1c(SCc2nnc(-c3ccccc3)o2)nnc1C(O)c1ccccc1 (configuration not stated) | 0.17% (inactive)
82 | O=C(Nc1nc(-c2ccncc2)cs1)C1COc2ccccc2O1 (configuration not stated) | 36.7% (inactive)
83 | CCOC(=O)c1c(-n2cnnn2)sc(C)c1C | 1.46% (inactive)
84 | CNC(=O)c1c(NC(=O)c2ccc(S(=O)(=O)N3CCOCC3)cc2)sc2c1CCC2 | 10.9% (inactive)
85 | CCOc1ccc2nc(N3CCCN(C(=O)Nc4ccccc4C)CC3)c(C#N)cc2c1 | 62.3% (active)
86 | O=C(NCc1ccco1)c1cc2sccc2n1Cc1ccc(F)cc1 | 56.9% (inactive)
87 | CCCC(=O)Nc1c(O)c2ccccc2[nH]c1=O | -32.1% (inactive)
88 | c1ccc(Nc2nc(-c3ccncc3)cs2)nc1 | -16.7% (inactive)
89 | CN(C)[C@@H]1C(=O)C(C(N)=O)=C(O)[C@@]2(O)C(=O)C3=C(O)c4c(O)ccc(Cl)c4[C@@H](O)[C@H]3C[C@@H]12 | 100% (active)
90 | O=C(Nc1ccccc1F)C1C2C=CC3(O2)C1C(=O)N(c1cccnc1)C3C(=O)NC1CCCCC1 (configuration not stated) | -12.5% (inactive)
91 | Cc1cc(C(F)(F)F)c(C#N)c(SCC(=O)NC2CC2)n1 | 16.2% (inactive)
92 | CCN(CC)C(=O)CSc1nnc(-c2cccc(OC)c2)o1 | -2.54% (inactive)
93 | CCN(CC(=O)NC(C)C)C(=O)CCNC(=O)c1ccc(Cl)cc1 | -4.01% (inactive)
94 | Nc1nonc1-c1nc2ccccc2n1Cc1ccc(F)cc1 | -8.77% (inactive)
95 | COC(=O)CNS(=O)(=O)c1ccc(Cc2ccc(S(=O)(=O)NCC(=O)OC)cc2)cc1 | 69.7% (active)
96 | COc1c(Br)cc2c(C)c(C(=O)N3CCOCC3)oc2c1Br | 0.15% (inactive)
97 | CCC(C)(C)n1nnnc1C(c1cccs1)N1CCN(Cc2ccccc2)CC1 (configuration not stated) | 4.31% (inactive)
